In ChEMBL document CHEMBL5058577, “EUbOPEN Chemogenomics Library 2 (Multiplex)” (2022):

System: U2OS
Test: Multiplex assay against U2OS
Assay type: toxicity, cell-based
Settings: human
Summary of the method: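 Imaging took place on a CQ1 microscope at 37°C and 5% CO2 once compound had been added to live cells stained at seeding with Hoechst33342, BioTracker Green Microtubule Cytoskeleton Dye, MitoTracker Red and Annexin V Alexa Fluor 680. CellPathfinder machine-learning gating classed cells as Hoechst high-intensity objects or normal cells, classed normal cells as having healthy, pyknosed or fragmented nuclei, and classed pyknosed cells as mitotic or apoptotic. Tubulin, mitochondrial-mass and membrane-permeability phenotypes are per cents of the healthy-nucleus cells.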

[1] = 12 h, 1 µM, compound concentration 1 uM, replicate 1
[2] = 12 h, 1 µM, compound concentration 1 uM, replicate 2
[3] = 12 h, 10 µM, compound concentration 10 uM, replicate 1
[4] = 12 h, 10 µM, compound concentration 10 uM, replicate 2
[5] = 24 h, 1 µM, compound concentration 1 uM, replicate 1
[6] = 24 h, 1 µM, compound concentration 1 uM, replicate 2
[7] = 24 h, 10 µM, compound concentration 10 uM, replicate 1
[8] = 24 h, 10 µM, compound concentration 10 uM, replicate 2
[9] = 48 h, 1 µM, compound concentration 1 uM, replicate 1
[10] = 48 h, 1 µM, compound concentration 1 uM, replicate 2
[11] = 48 h, 10 µM, compound concentration 10 uM, replicate 1
[12] = 48 h, 10 µM, compound concentration 10 uM, replicate 2

Compound: S=C(NCCCc1c[nH]cn1)NCCCN(Cc1ccc(Cl)c(Cl)c1)c1ccc(Br)cn1
- Population Apoptotic (%) [1]: 75%
- Population Fragmented Nuclei (%) [1]: 27%
- Population Healthy Nuclei (%) [1]: 63%
- Population Hoechst High Intensity Objects (%) [1]: 2%
- Population Membrane Permeable-Phenotype (%) [1]: 13%
- Population Mitochondria Different-Phenotype (%) [1]: 2%
- Population Mitotic Cells (%) [1]: 25%
- Population Normal (%) [1]: 97%
- Population Pyknosed Nuclei (%) [1]: 9%
- Population Tubulin-Different-Phenotype (%) [1]: 6%
- Total Cell Count [1]: 228
- Population Apoptotic (%) [2]: 80%
- Population Fragmented Nuclei (%) [2]: 20%
- Population Healthy Nuclei (%) [2]: 68%
- Population Hoechst High Intensity Objects (%) [2]: 3%
- Population Membrane Permeable-Phenotype (%) [2]: 6%
- Population Mitochondria Different-Phenotype (%) [2]: 9%
- Population Mitotic Cells (%) [2]: 20%
- Population Normal (%) [2]: 96%
- Population Pyknosed Nuclei (%) [2]: 11%
- Population Tubulin-Different-Phenotype (%) [2]: 1%
- Total Cell Count [2]: 93
- Population Apoptotic (%) [3]: 66%
- Population Fragmented Nuclei (%) [3]: 27%
- Population Healthy Nuclei (%) [3]: 46%
- Population Hoechst High Intensity Objects (%) [3]: 6%
- Population Membrane Permeable-Phenotype (%) [3]: 86%
- Population Mitochondria Different-Phenotype (%) [3]: 26%
- Population Mitotic Cells (%) [3]: 33%
- Population Normal (%) [3]: 93%
- Population Pyknosed Nuclei (%) [3]: 26%
- Population Tubulin-Different-Phenotype (%) [3]: 83%
- Total Cell Count [3]: 220
- Population Apoptotic (%) [4]: 58%
- Population Fragmented Nuclei (%) [4]: 24%
- Population Hoechst High Intensity Objects (%) [4]: 0%
- Population Membrane Permeable-Phenotype (%) [4]: 84%
- Population Mitochondria Different-Phenotype (%) [4]: 60%
- Population Mitotic Cells (%) [4]: 41%
- Population Normal (%) [4]: 100%
- Population Pyknosed Nuclei (%) [4]: 29%
- Population Tubulin-Different-Phenotype (%) [4]: 89%
- Total Cell Count [4]: 82
- Population Apoptotic (%) [5]: 81%
- Population Fragmented Nuclei (%) [5]: 22%
- Population Healthy Nuclei (%) [5]: 69%
- Population Hoechst High Intensity Objects (%) [5]: 3%
- Population Membrane Permeable-Phenotype (%) [5]: 11%
- Population Mitochondria Different-Phenotype (%) [5]: 3%
- Population Mitotic Cells (%) [5]: 18%
- Population Normal (%) [5]: 96%
- Population Pyknosed Nuclei (%) [5]: 8%
- Population Tubulin-Different-Phenotype (%) [5]: 9%
- Total Cell Count [5]: 285
- Population Apoptotic (%) [6]: 100%
- Population Fragmented Nuclei (%) [6]: 30%
- Population Healthy Nuclei (%) [6]: 65%
- Population Hoechst High Intensity Objects (%) [6]: 1%
- Population Membrane Permeable-Phenotype (%) [6]: 7%
- Population Mitochondria Different-Phenotype (%) [6]: 5%
- Population Mitotic Cells (%) [6]: 0%
- Population Normal (%) [6]: 98%
- Population Pyknosed Nuclei (%) [6]: 4%
- Population Tubulin-Different-Phenotype (%) [6]: 3%
- Total Cell Count [6]: 125
- Population Apoptotic (%) [7]: 62%
- Population Fragmented Nuclei (%) [7]: 33%
- Population Healthy Nuclei (%) [7]: 38%
- Population Hoechst High Intensity Objects (%) [7]: 5%
- Population Membrane Permeable-Phenotype (%) [7]: 59%
- Population Mitochondria Different-Phenotype (%) [7]: 17%
- Population Mitotic Cells (%) [7]: 37%
- Population Normal (%) [7]: 94%
- Population Pyknosed Nuclei (%) [7]: 28%
- Population Tubulin-Different-Phenotype (%) [7]: 54%
- Total Cell Count [7]: 227
- Population Apoptotic (%) [8]: 60%
- Population Fragmented Nuclei (%) [8]: 29%
- Population Healthy Nuclei (%) [8]: 40%
- Population Hoechst High Intensity Objects (%) [8]: 2%
- Population Membrane Permeable-Phenotype (%) [8]: 77%
- Population Mitochondria Different-Phenotype (%) [8]: 32%
- Population Mitotic Cells (%) [8]: 39%
- Population Normal (%) [8]: 97%
- Population Pyknosed Nuclei (%) [8]: 29%
- Population Tubulin-Different-Phenotype (%) [8]: 64%
- Total Cell Count [8]: 79
- Population Apoptotic (%) [9]: 83%
- Population Fragmented Nuclei (%) [9]: 17%
- Population Healthy Nuclei (%) [9]: 74%
- Population Hoechst High Intensity Objects (%) [9]: 1%
- Population Membrane Permeable-Phenotype (%) [9]: 5%
- Population Mitochondria Different-Phenotype (%) [9]: 3%
- Population Mitotic Cells (%) [9]: 16%
- Population Normal (%) [9]: 98%
- Population Pyknosed Nuclei (%) [9]: 7%
- Population Tubulin-Different-Phenotype (%) [9]: 2%
- Total Cell Count [9]: 409
- Population Apoptotic (%) [10]: 87%
- Population Fragmented Nuclei (%) [10]: 28%
- Population Healthy Nuclei (%) [10]: 60%
- Population Hoechst High Intensity Objects (%) [10]: 0%
- Population Mitotic Cells (%) [10]: 12%
- Population Normal (%) [10]: 99%
- Population Pyknosed Nuclei (%) [10]: 11%
- Population Tubulin-Different-Phenotype (%) [10]: 3%
- Total Cell Count [10]: 211
- Population Apoptotic (%) [11]: 70%
- Population Fragmented Nuclei (%) [11]: 43%
- Population Healthy Nuclei (%) [11]: 8%
- Population Hoechst High Intensity Objects (%) [11]: 21%
- Population Membrane Permeable-Phenotype (%) [11]: 46%
- Population Mitochondria Different-Phenotype (%) [11]: 20%
- Population Mitotic Cells (%) [11]: 29%
- Population Normal (%) [11]: 78%
- Population Pyknosed Nuclei (%) [11]: 47%
- Population Tubulin-Different-Phenotype (%) [11]: 26%
- Total Cell Count [11]: 230
- Population Apoptotic (%) [12]: 73%
- Population Fragmented Nuclei (%) [12]: 50%
- Population Healthy Nuclei (%) [12]: 15%
- Population Hoechst High Intensity Objects (%) [12]: 15%
- Population Membrane Permeable-Phenotype (%) [12]: 57%
- Population Mitochondria Different-Phenotype (%) [12]: 42%
- Population Mitotic Cells (%) [12]: 26%
- Population Normal (%) [12]: 84%
- Population Pyknosed Nuclei (%) [12]: 33%
- Population Tubulin-Different-Phenotype (%) [12]: 57%
- Total Cell Count [12]: 105
